RAD54 inh = inhibitors of human RAD54 branch migration, primary screen, biochemical, fluorescence, single point; RAD54 Holliday junction branch migration, FAM/BHQ fluorescence; inhibition, % at 10.4 µM; DNA repair and recombination protein RAD54-like (Homo sapiens), Q92698; AID 602329, 2012; 360,000 compounds, 0.14% hits;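 active = mean normalized replicate activity at least 40 and at least half of replicates scoring 40 or more; inconclusive = only one of the two criteria met; inactive = mean below 40 and under half of replicates reaching 40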;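 also: 0% = median of neutral control wells and 100% = median of positive control wells; inhibitors cause a drop in the FAM fluorescence signal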
Target sequence (Q92698 whole entry, looked up): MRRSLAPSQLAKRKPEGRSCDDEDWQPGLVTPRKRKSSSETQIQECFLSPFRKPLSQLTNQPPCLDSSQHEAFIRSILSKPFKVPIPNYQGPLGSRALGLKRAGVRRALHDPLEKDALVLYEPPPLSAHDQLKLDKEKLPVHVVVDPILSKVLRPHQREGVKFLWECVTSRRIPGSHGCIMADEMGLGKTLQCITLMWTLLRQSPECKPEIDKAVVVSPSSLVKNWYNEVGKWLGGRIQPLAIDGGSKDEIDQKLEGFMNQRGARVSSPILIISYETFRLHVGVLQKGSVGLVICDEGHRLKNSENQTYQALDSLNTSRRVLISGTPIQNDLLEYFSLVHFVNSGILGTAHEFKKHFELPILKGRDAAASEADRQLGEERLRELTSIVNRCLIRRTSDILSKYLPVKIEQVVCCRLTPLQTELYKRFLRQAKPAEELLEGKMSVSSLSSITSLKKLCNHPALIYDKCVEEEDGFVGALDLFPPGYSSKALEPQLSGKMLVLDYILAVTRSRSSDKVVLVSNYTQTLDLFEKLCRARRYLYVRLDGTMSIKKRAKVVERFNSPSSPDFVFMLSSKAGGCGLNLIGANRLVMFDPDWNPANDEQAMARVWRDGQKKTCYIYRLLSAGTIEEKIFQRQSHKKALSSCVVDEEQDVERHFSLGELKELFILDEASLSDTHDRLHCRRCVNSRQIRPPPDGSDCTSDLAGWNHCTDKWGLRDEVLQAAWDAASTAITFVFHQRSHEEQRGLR
N-glyco inh = increase of ERlucT glycosylation luciferase signal, primary screen, N-linked glycosylation inhibitor project, D54 ERlucT cells, luminescence, set 2. AID 588692, 2011. D54 ERlucT glycosylation luciferase reporter, 24 h; percent of 100 nM tunicamycin response. reporter increase, % at 12.5 µM. 360,000 compounds, 0.23% hits;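 active = mean luciferase reporter signal, scaled so untreated is 0 and the glycosylation-blocking control 100, at or above a set limit in every replicate; inconclusive = mean reaches the limit but not every replicate does; inactive = mean below the limit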;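 also: luciferase carries N-glycosylation sites so blocking glycosylation raises the light; 0% = median of neutral control wells and 100% = median of 100 nM tunicamycin wells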
FN deposition inh = inhibitors of fibronectin matrix deposition, primary screen, AH1F cells, Alexa488-fibronectin fluorescence, plate reader; AH1F fibroblasts, overnight; inhibition, % at 12.6 µM; 350,000 compounds, 0.086% hits; AID 743247, 2014;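 active = mean inhibition across replicates of 30% or more, regardless of how many single replicates reach that level; inconclusive = mean under 30% yet at least half of replicates reach 30%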;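 also: positive control wells lacked labelled fibronectin entirely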
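Measured by – fluorescence 485/525 nm · System – AH1F fibroblast monolayer, labelled fibronectin deposition · Amount – 10000 cells per well · Buffer or medium – serum-reduced DMEM (2% serum) · Doses – single dose, pinned · Also added – fluorescent fibronectin at 24 nM final · Schedule – 1 h cell attachment, overnight exposure to compound and label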
RAD52 anneal inh = RAD52 DNA annealing inhibitors, primary screen, biochemical, FRET, single point, set 2 | inhibition, % at 18.7 µM | 360,000 compounds, 0.46% hits | recombinant RAD52 DNA annealing, FRET fluorescence | DNA repair protein RAD52 homolog (Homo sapiens), P43351;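 active = every replicate showing at least 50% inhibition; inconclusive = mean inhibition at least 50% but not in every replicate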
CaV13 FRET inh = Primary screen for inhibitors of IQ motif and Ca2+-dependent inactivation inhibitor domain binding in CACNA1D, Förster resonance energy transfer in living cells, … | HEK cells, CFP/YFP FRET ICDI-IQ, plate reader, 10 min; percent FRET-ratio fall versus neutral wells | 340,000 compounds, 0.098% hits | AID 743397 | inhibition, % at 12.3 µM;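 active = mean replicate inhibition of at least 30% and at least 1% of replicates passing that level; inconclusive = only one of the two criteria is met; inactive = neither criterion is met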;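 also: 0% = median of the neutral control wells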
* hit, by the source's call. In the library only some 0.7% were active in any assay of this set; here they are far more common.

What do the screens show for `COC12CCC3(CC1C(C)(O)C(C)(C)C)[C@H]1Cc4ccc(OC5OC(C(=O)O)[C@@H](O)C(O)[C@H]5O)c5c4[C@@]3(CCN1CC1CC1)C2O5` (some centres undefined)?
RAD54 inh: 5; N-glyco inh: 1; RAD52 anneal inh: 5

Results for O=C(C1CC1)N1C[C@@H]2N[C@H](C1)[C@@H]2c1ccc(-c2ccncc2)cc1 ?
FN deposition inh: 11; RAD52 anneal inh: 9

What do the screens show for `CC12CC(c3ccccc3O1)C(C(=O)OCc1ccccc1)C(=O)N2` (centres undefined)?
RAD54 inh: -1; N-glyco inh: 1; FN deposition inh: 1; CaV13 FRET inh: 99*

Results for Clc1cccc(N2Cc3cc(-c4ccccc4)ccc3-n3nncc3C2)c1 ?
RAD54 inh: -2; N-glyco inh: 40*; FN deposition inh: 7; RAD52 anneal inh: -9; CaV13 FRET inh: -9

How did CN1CCc2cc(O)cc3c2[C@H]1Cc1ccc(O)c(O)c1-3 do in these assays?
RAD54 inh: 39; N-glyco inh: -8; FN deposition inh: 4; RAD52 anneal inh: 95*; CaV13 FRET inh: -4

How did CCCN1CCc2cc(O)cc3c2[C@H]1Cc1ccc(O)c(O)c1-3 do in these assays?
RAD54 inh: 63*; N-glyco inh: -3; FN deposition inh: -6; RAD52 anneal inh: 96*; CaV13 FRET inh: -5

What do the screens show for `CN(C)CC#Cc1ccc([C@@H]2[C@@H](CO)N3CCCCN(C(=O)Cc4ccccn4)C[C@H]23)cc1`?
RAD54 inh: -11; FN deposition inh: -7; RAD52 anneal inh: 61*

How did C[n+]1c(-c2ccccc2)c2cc(N)ccc2c2ccc(N)cc21 do in these assays?
RAD54 inh: 88*; N-glyco inh: -16; FN deposition inh: 21; RAD52 anneal inh: 21; CaV13 FRET inh: -10

What do the screens show for `CS(=O)(=O)N1CC2NC(C1)C2c1ccc(Br)cc1` (centres undefined)?
FN deposition inh: -13

How did O=C(O)[C@@H]1[C@@H](CO)[C@@H]2Cn3c(ccc(-c4ccncc4)c3=O)[C@H]1N2C(=O)C1CCC1 do in these assays?
RAD54 inh: 3; RAD52 anneal inh: -24

What do the screens show for `COc1ccc(-c2ccc3c(c2)CN(c2cccc(Cl)c2)Cc2cnnn2-3)cc1`?
RAD54 inh: -2; N-glyco inh: 0; FN deposition inh: 15; RAD52 anneal inh: -10; CaV13 FRET inh: -5

What do the screens show for `CC(C)(C)C(=O)OC[N+](C)(C)CCOC(=O)C(O)(c1ccccc1)C1CCCC1` (centres undefined)?
N-glyco inh: -2; FN deposition inh: -4; RAD52 anneal inh: -4; CaV13 FRET inh: -4

Results for CN(C)C(=O)[C@H]1[C@H](CO)[C@H]2Cn3c(cccc3=O)[C@@H]1N2CC1CC1 ?
RAD54 inh: -1; RAD52 anneal inh: -2

How did Cc1ccc(N2C(=O)NC(=O)/C(=C/C=C/c3ccco3)C2=O)cc1 do in these assays?
N-glyco inh: inconclusive; FN deposition inh: -8; CaV13 FRET inh: -5

Results for Cc1cc(C)cc(N2C(=O)NC(=O)/C(=C\C=C\c3ccco3)C2=O)c1 ?
N-glyco inh: 56*; FN deposition inh: 2; RAD52 anneal inh: -78; CaV13 FRET inh: -5

What do the screens show for `CS(=O)(=O)N1C[C@@H]2C(c3ccccc3)[C@H](C1)N2CC1CC1` (some centres undefined)?
FN deposition inh: -15

Results for CCc1ccc(N2C(=O)NC(=O)/C(=C\C=C\c3ccco3)C2=O)cc1 ?
RAD54 inh: -38; N-glyco inh: 46*; FN deposition inh: 5; RAD52 anneal inh: inactive; CaV13 FRET inh: -4

How did O=C(O)C(O)(c1ccccc1)C1CCCC1 (centres undefined) do in these assays?
RAD54 inh: -8; N-glyco inh: 1; FN deposition inh: 33*; CaV13 FRET inh: -4

Results for COc1cc2c(cc1O)C[C@H]1c3c(cc(O)c(OC)c3-2)CCN1C ?
RAD54 inh: 7; N-glyco inh: 8; FN deposition inh: -3; RAD52 anneal inh: 36; CaV13 FRET inh: -5

What do the screens show for `COC(=O)[C@@H]1[C@@H](CO)[C@@H]2Cn3c(cccc3=O)[C@@H]2N1CC1CC1`?
RAD54 inh: -2; FN deposition inh: 6; RAD52 anneal inh: -7

What do the screens show for `C=CCN1[C@@H]2CN(C(C)=O)C[C@H]1C2c1ccc(Br)cc1` (some centres undefined)?
FN deposition inh: 4

What do the screens show for `COC12CCC3(CC1C(C)(O)C(C)(C)C)[C@H]1Cc4ccc(O)c5c4[C@@]3(CCN1CC1CC1)C2O5` (some centres undefined)?
RAD54 inh: -6; N-glyco inh: 59*; RAD52 anneal inh: 3

What do the screens show for `COC(=O)C[C@]1(C(=O)OC)CN(C#N)N(c2ccc(Cl)cc2)C12c1ccccc1-c1ccccc12`?
RAD54 inh: -8; N-glyco inh: -19; FN deposition inh: 41*; RAD52 anneal inh: -8; CaV13 FRET inh: -4

What do the screens show for `CCCNC(=O)N1[C@@H]2c3ccc(-c4cccc(C(=O)N(C)C)c4)c(=O)n3C[C@H]1[C@H](CO)[C@H]2C(=O)O`?
RAD52 anneal inh: 6

What do the screens show for `Nc1ccc2ccc3cccc[n+]3c2c1`?
RAD54 inh: inactive; N-glyco inh: -1; FN deposition inh: -13; RAD52 anneal inh: inactive; CaV13 FRET inh: active

How did COC(=O)[C@@H]1[C@@H](C(=O)OC)C2(c3ccccc3-c3ccccc32)N(c2ccc(Cl)cc2)N1C#N do in these assays?
RAD54 inh: 0; N-glyco inh: 4; RAD52 anneal inh: 0

What do the screens show for `CNC(=O)c1cccn(Cc2ccc(C(F)(F)F)cc2)c1=O`?
N-glyco inh: 34*; FN deposition inh: -5; RAD52 anneal inh: -4; CaV13 FRET inh: -4

Results for CN1[C@@H]2CN(S(C)(=O)=O)C[C@H]1C2c1ccc(Br)cc1 (some centres undefined) ?
FN deposition inh: -1

What do the screens show for `Cc1c2ccncc2c(C)c2c1[nH]c1ccccc12`?
RAD54 inh: 51*; N-glyco inh: 7; FN deposition inh: -4

How did C=CCN1[C@@H]2CN(CC(F)(F)F)C[C@H]1C2c1ccc(Br)cc1 (some centres undefined) do in these assays?
FN deposition inh: -5

What do the screens show for `CCCN1[C@@H]2Cn3c(ccc(-c4ccc(F)cc4)c3=O)[C@H]1[C@@H](C(=O)OC)[C@@H]2CO`?
RAD54 inh: 4; RAD52 anneal inh: 53*
